From publication PMC8427789 (ACS Omega, 2021)

What was measured:
PTP-1B = biological target: T1, PTP-1B (Homo sapiens, UniProt P18031); assay: PTP-1B kinetic studies; type: biochemical
T1 sequence (P18031 1-435): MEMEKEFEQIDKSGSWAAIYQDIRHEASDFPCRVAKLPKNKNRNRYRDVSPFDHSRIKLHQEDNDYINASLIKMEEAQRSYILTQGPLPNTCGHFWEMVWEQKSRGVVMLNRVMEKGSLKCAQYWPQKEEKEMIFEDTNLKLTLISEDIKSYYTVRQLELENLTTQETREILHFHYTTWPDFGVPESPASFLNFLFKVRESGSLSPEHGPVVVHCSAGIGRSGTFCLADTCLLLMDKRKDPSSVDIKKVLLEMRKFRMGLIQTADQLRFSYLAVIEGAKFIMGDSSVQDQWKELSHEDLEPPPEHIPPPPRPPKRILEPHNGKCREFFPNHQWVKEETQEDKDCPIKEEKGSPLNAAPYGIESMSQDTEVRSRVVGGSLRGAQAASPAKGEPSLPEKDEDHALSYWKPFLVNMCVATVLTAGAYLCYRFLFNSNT
How it was run: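 Recombinant human PTP-1B in 100 mM tris buffer, pH 6.8. Test compound at 0.03, 0.07 and 0.1 mM, dissolved in DMSO or buffer, preincubated 5 min with enzyme (solution at 1.56 mg/mL). Then p-NPP added at 0.6–3 mM for 20 min at room temperature, absorbance read at 415 nm. Lineweaver–Burk double-reciprocal plots made; Vmax, Km and Ki from nonlinear regression fit.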

[1] = biological target: T2, recombinant human protein tyrosine phosphatase 1B (PTP-1B) (Homo sapiens, UniProt P18031); assay: PTP-1B activity assay; type: biochemical
T2 sequence (P18031 1-435): T1 sequence (P18031 1-435)

[2] = biological target: yeast α-glucosidase (yeast AG) (Saccharomyces cerevisiae, UniProt P53051); assay: biochemical
Chain of yeast α-glucosidase (yeast AG) (P53051 2-589): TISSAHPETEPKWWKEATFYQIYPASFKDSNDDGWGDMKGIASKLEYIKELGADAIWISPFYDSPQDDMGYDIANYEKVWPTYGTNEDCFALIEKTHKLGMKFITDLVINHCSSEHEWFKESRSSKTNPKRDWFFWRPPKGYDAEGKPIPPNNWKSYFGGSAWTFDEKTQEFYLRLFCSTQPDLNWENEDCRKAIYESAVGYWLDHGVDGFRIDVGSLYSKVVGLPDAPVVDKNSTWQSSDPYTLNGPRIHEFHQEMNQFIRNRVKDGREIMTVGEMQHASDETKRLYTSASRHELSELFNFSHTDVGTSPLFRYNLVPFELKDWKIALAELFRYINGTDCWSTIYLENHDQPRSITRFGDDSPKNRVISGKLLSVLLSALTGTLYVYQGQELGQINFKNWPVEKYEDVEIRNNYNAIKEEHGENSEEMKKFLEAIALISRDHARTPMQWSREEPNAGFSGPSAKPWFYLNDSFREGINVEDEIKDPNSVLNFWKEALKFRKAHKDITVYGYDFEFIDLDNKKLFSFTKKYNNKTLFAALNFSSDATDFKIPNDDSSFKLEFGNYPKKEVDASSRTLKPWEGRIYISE

| Ki (PTP-1B) | type of inhibition of PTP-1B (PTP-1B; Lineweaver–Burk plot) | Vmax (PTP-1B; PTP-1B, p-NPP) | IC50 [1] | IC50 [2] | SMILES |
| --- | --- | --- | --- | --- | --- |
| 27.5 µM | noncompetitive | 1.308 mM/min | 81 ± 4 µM | – | COC(=O)c1c(O)ccc2oc3cc(CO)cc(O)c3c(=O)c12 [Compound 3, sydowinin B] |
| – | – | – | – | 403 ± 10 µM | C[C@H]1O[C@H](O[C@H]2[C@H](O)[C@@H](O)[C@@H](O[C@H]3[C@H](O)[C@@H](O)C(O)O[C@@H]3CO)O[C@@H]2CO)[C@H](O)[C@@H](O)[C@@H]1N[C@H]1C=C(CO)[C@@H](O)[C@H](O)[C@H]1O (some centres unmarked) [acarbose] |
